Assays:
[1] = Plasma protein binding in beagle dog at 2 uM; assay type: ADME, cell-free, Canis lupus familiaris; conditions: read-out: PPB (converted)
In short: (§1)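 Plasma protein binding measured in mouse, rat, dog and monkey plasma at 2 μM compound.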

Mus musculus [2] = experiment: Inhibition of HDAC in CD1 nu/nu mouse tumor xenografted with human HCT116 cells assessed as plasma drug level causing increase in H2BK5 acetylation at 100 mg/kg, po bid after 72 hrs by ELISA; assay type: functional, HCT-116
HCT-116 = experiment: cells; assay type: functional, Homo sapiens
[3] = Drug metabolism in human hepatocytes assessed as glucose conjugate level; assay type: ADME, cell-based, Hepatocyte
[4] = Oral bioavailability in beagle dog at 1 mg/kg; assay type: ADME, organism-based, Canis lupus familiaris; conditions: in vivo
Mus musculus [5] = experiment: Unbound Cmax in 3 week po dosed CD1 nu/nu mouse xenografted with human HCT116 cells; assay type: ADME, organism-based, HCT-116; conditions: in vivo, 504 h
[6] = Plasma clearance in rhesus monkey at 0.5 mg/kg, iv; assay type: ADME, organism-based, Macaca mulatta; set-up: dose 0.5 mg/kg, route intravenous
In short: (§2)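 Intravenous dosing at 5 (mouse), 2 (rat), 0.5 (dog) and 0.5 (monkey) mg/kg. Plasma clearance, steady-state volume of distribution and half-life derived from the plasma profile.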

[7] = Plasma clearance in Sprague-Dawley rat at 2 mg/kg, iv; assay type: ADME, organism-based; set-up: dose 2 mg/kg, route intravenous; in short: as §2
Mus musculus [8] = experiment: Inhibition of HDAC in CD1 nu/nu mouse tumor xenografted with human HCT116 cells assessed as plasma drug level causing increase in H2BK5 acetylation at 100 mg/kg, po bid after 24 hrs by ELISA; assay type: functional, HCT-116
Mus musculus [9] = experiment: Inhibition of HDAC in CD1 nu/nu mouse tumor xenografted with human HCT116 cells assessed as plasma drug level causing increase in H2BK5 acetylation at 200 mg/kg, po qd after 48 hrs by ELISA; assay type: functional, HCT-116
[10] = AUC (0 to 24 hrs) in CD1 nu/nu mouse xenografted with human HCT116 cells at 150 mg/kg, po qd for 3 weeks; assay type: ADME, organism-based, HCT-116; set-up: time < 24 hr, dose 150 mg/kg, route oral; conditions: in vivo
In short: (§3)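 HCT116 cells (5 × 10^6/mouse) injected sc into right flank of CD1 nu/nu mice; at ~325 mm3 tumors, randomized into groups of 12. Oral dosing 21 days, once daily or biweekly, in 40% v/v PEG-400 and 25% w/v HPβCD at 20 μL/g. […] Tumor size by caliper.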

Rhesus monkey = experiment: Dose normalized AUC in rhesus monkey at 1 mg/kg, po; assay type: ADME, organism-based, Macaca mulatta; set-up: dose 1 mg/kg, route oral; conditions: in vivo
In short: (§4)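 Oral exposure, dose-normalized (μM·h·kg/mg), from a PK study also run with iv dosing (rat 2 mg/kg iv, 4 mg/kg po; monkey 0.5 mg/kg iv, 1 mg/kg po). Plasma clearance, Vdss, half-life and oral bioavailability also derived.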

[11] = Drug metabolism in liver microsomes (unknown origin) assessed as CYP-mediated oxidation; assay type: ADME
in vivo [12] = conditions: CD1 nu/nu, mouse, po, 200 mg/kg
[13] = Drug metabolism in dog hepatocytes assessed as hydrolysis of oxazolidinone group; assay type: ADME, cell-based, Canis lupus familiaris, Hepatocyte
Mus musculus [14] = experiment: Inhibition of HDAC in CD1 nu/nu mouse tumor xenografted with human HCT116 cells assessed as plasma drug level causing increase in H2BK5 acetylation at 100 mg/kg, po bid after 1 hr by ELISA; assay type: functional, HCT-116
[15] = Oral bioavailability in CD-1 mouse at 10 mg/kg; assay type: ADME, organism-based; conditions: in vivo
Mus musculus [16] = experiment: Inhibition of HDAC in CD1 nu/nu mouse tumor xenografted with human HCT116 cells assessed as plasma drug level causing increase in H2BK5 acetylation at 200 mg/kg, po qd after 4 hrs by ELISA; assay type: functional, HCT-116
[17] = Plasma clearance in CD-1 mouse at 5 mg/kg, iv; assay type: ADME, organism-based; set-up: dose 5 mg/kg, route intravenous; in short: as §2
[18] = AUC (0 to 24 hrs) in CD1 nu/nu mouse xenografted with human HCT116 cells at 100 mg/kg, po qd for 3 weeks; assay type: ADME, organism-based, HCT-116; set-up: time < 24 hr, dose 100 mg/kg, route oral; conditions: in vivo; in short: as §3
in vivo [19] = conditions: CD1 nu/nu, mouse, po, 875 mg/kg
Mus musculus [20] = experiment: Unbound Cmin in 3 week po dosed CD1 nu/nu mouse xenografted with human HCT116 cells after 24 hrs; assay type: ADME, organism-based, HCT-116; conditions: in vivo
[21] = AUC (0 to 24 hrs) in CD1 nu/nu mouse xenografted with human HCT116 cells at 875 mg/kg, po administered biweekly for 3 weeks; assay type: ADME, organism-based, HCT-116; set-up: time < 24 hr, dose 875 mg/kg, route oral; conditions: in vivo; in short: as §3
[22] = Half life in beagle dog at 0.5 mg/kg, iv; assay type: ADME, organism-based, Canis lupus familiaris; set-up: dose 0.5 mg/kg, route intravenous; conditions: in vivo; in short: as §2
Mus musculus [23] = experiment: Inhibition of HDAC in CD1 nu/nu mouse tumor xenografted with human HCT116 cells assessed as plasma drug level causing increase in H2BK5 acetylation at 67 mg/kg, po tid after 24 hrs by ELISA; assay type: functional, HCT-116
in vivo [24] = conditions: CD1 nu/nu, mouse, po, 150 mg/kg
[25] = AUC (0 to 24 hrs) in CD1 nu/nu mouse xenografted with human HCT116 cells at 200 mg/kg, po qd for 3 weeks; assay type: ADME, organism-based, HCT-116; set-up: time < 24 hr, dose 200 mg/kg, route oral; conditions: in vivo; in short: as §3
Mus musculus [26] = experiment: Inhibition of HDAC in CD1 nu/nu mouse tumor xenografted with human HCT116 cells assessed as plasma drug level causing increase in H2BK5 acetylation at 100 mg/kg, po bid after 4 hrs by ELISA; assay type: functional, HCT-116
Rattus norvegicus = experiment: Dose normalized AUC in Sprague-Dawley rat at 4 mg/kg, po; assay type: ADME, organism-based; set-up: dose 4 mg/kg, route oral; conditions: in vivo; in short: as §4
[27] = Plasma clearance in beagle dog at 0.5 mg/kg, iv; assay type: ADME, organism-based, Canis lupus familiaris; set-up: dose 0.5 mg/kg, route intravenous; in short: as §2
Mus musculus [28] = experiment: Inhibition of HDAC in CD1 nu/nu mouse tumor xenografted with human HCT116 cells assessed as plasma drug level causing increase in H2BK5 acetylation at 67 mg/kg, po tid after 8 hrs by ELISA; assay type: functional, HCT-116
Canis familiaris = experiment: Dose normalized AUC in beagle dog at 1 mg/kg, po; assay type: ADME, organism-based, Canis lupus familiaris; set-up: dose 1 mg/kg, route oral; conditions: in vivo
in vivo [29] = conditions: CD1 nu/nu, mouse, po, 50 mg/kg
[30] = Cmax in CD1 nu/nu mouse xenografted with human HCT116 cells at 100 mg/kg, po qd for 3 weeks; assay type: ADME, organism-based, HCT-116; set-up: dose 100 mg/kg, route oral; conditions: in vivo
In short: (§5)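 HCT116 cells (5 × 10^6 per mouse) injected subcutaneously into the right flank of CD1 nu/nu mice. Once tumors reached ~325 mm3, mice were randomized into groups of 12 and dosed orally for 21 days, once daily (qd) or biweekly (biw). Vehicle was 40% v/v PEG-400 plus 25% w/v HPβCD at 20 μL/g.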

[31] = Volume of distribution at steady state in rhesus monkey at 0.5 mg/kg, iv; assay type: ADME, organism-based, Macaca mulatta; set-up: dose 0.5 mg/kg, route intravenous; conditions: in vivo, read-out: Vdss; in short: as §2
[32] = Cmax in CD1 nu/nu mouse xenografted with human HCT116 cells at 350 mg/kg, po administered biweekly for 3 weeks; assay type: ADME, organism-based, HCT-116; set-up: dose 350 mg/kg, route oral; conditions: in vivo; in short: as §5
[33] = Plasma protein binding in Sprague-Dawley rat at 2 uM; assay type: ADME, cell-free; conditions: read-out: PPB (converted); in short: as §1
in vivo [34] = conditions: CD1 nu/nu, mouse, po, 525 mg/kg

fraction unbound at 2 µM [1]: 0.024
GI90 (HCT-116): 367 nM
Drug metabolism [3]: metabolite_notdetected
bioavailability [4]: 17%
fCmax (Mus musculus [5]): 240 nM
clearance [6]: 27 mL/min/kg
clearance [7]: 3.6 mL/min/kg
AUC at 24 h [10]: 208 µM·h
AUC/dose (Rhesus monkey): 1.8 µM·kg·h/mg
Drug metabolism [11]: metabolite_notdetected
concentration at 24 h (in vivo [12]): 5 µM
Drug metabolism [13]: metabolite_notdetected
bioavailability [15]: 82%
clearance [17]: 27 mL/min/kg
AUC at 24 h [18]: 110 µM·h
concentration at 24 h (in vivo [19]): 19.3 µM
fCmin (Mus musculus [20]): 48 nM
AUC at 24 h [21]: 1220 µM·h
half-life [22]: 1.4 h
concentration at 24 h (in vivo [24]): 3.3 µM
AUC at 24 h [25]: 371 µM·h
AUC/dose (Rattus norvegicus): 3 µM·kg·h/mg
clearance [27]: 22 mL/min/kg
AUC/dose (Canis familiaris): 0.3 µM·kg·h/mg
concentration at 24 h (in vivo [29]): 0.9 µM
Cmax [30]: 6.9 µM
Vd [31]: 7.8 L/kg
Cmax [32]: 32.8 µM
fraction unbound at 2 µM [33]: 0.002
concentration at 24 h (in vivo [34]): 9.4 µM
Compound: Nc1ccc(-c2cccs2)cc1NC(=O)c1ccc(N2CCC3(CC2)CNC(=O)O3)nc1
INH (Mus musculus [2]): 0.2 µM
GI25 (HCT-116): 50 nM
GI75 (HCT-116): 188 nM
INH (Mus musculus [8]): 0.4 µM
INH (Mus musculus [9]): 0.2 µM
INH (Mus musculus [14]): 14.3 µM
INH (Mus musculus [16]): 17.2 µM
INH (Mus musculus [23]): 1.5 µM
INH (Mus musculus [26]): 9.6 µM
INH (Mus musculus [28]): 8.2 µM
